The values below come from ChEMBL document CHEMBL3352557, “Design, synthesis and antimycobacterial activity of various 3-(4-(substitutedsulfonyl)piperazin-1-yl)benzo[d]isoxazole derivatives” (Eur J Med Chem, 2014).

Structures are written as SMILES. In brackets after ≈: the same amount, converted by molar mass.

Data set [1] deals with Mycobacterium tuberculosis. In words: Antimycobacterial activity against Mycobacterium tuberculosis H37Rv ATCC 27294 after 7 days by MABA method. In kind it is functional. The note with it: H37Rv ATCC 27294, 168 h. The method in brief:
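Two-fold serial dilutions in Middlebrook 7H9GC medium, final 50 to 0.78 µg/mL (DMSO stocks), inoculum 2 × 10^5 CFU/mL. Incubated at 37 °C for 7 days, then 10% Tween 80 and Alamar Blue added and incubated 24 h at 37 °C. Blue read as no growth, pink as growth. MIC is the lowest concentration preventing the blue-to-pink change. Isoniazid and rifampin served as positive controls.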
On the technique in general: Alamar Blue is a resazurin reagent that responds to reducing activity.

Data set [2] is described as follows: Selectivity index, ratio of IC50 for mouse RAW264.7 cells to MIC for Mycobacterium tuberculosis H37Rv ATCC 27294. In kind it is toxicity. The note with it: read-out: Selectivity Index.
Data set [3] can be described thus: Cytotoxicity against mouse RAW264.7 cells assessed as inhibition of cell growth at 50 ug/mL after 72 hrs by MTT assay. In kind it is cell-based. The note with it: read-out: GI. The method in brief:
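RAW 264.7 mouse macrophage line treated at 50 µg/mL for 72 h. Viability was scored by cellular reduction of MTT to a formazan product in a non-radioactive cell proliferation assay.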

Another data set has as its system RAW264.7. In words: Cytotoxicity against mouse RAW264.7 cells assessed as inhibition of cell growth after 72 hrs by MTT assay. The note with it: RAW264.7, 72 h. The data set is classed as cell-based. Put shortly: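 Mouse macrophage RAW 264.7 cells exposed to compound for 72 h. Viability was read as cellular conversion of MTT to formazan using a non-radioactive cell proliferation kit, and IC50 was taken from this.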
On the technique in general: Formazan colour is commonly taken as a measure of viable cells.

Data set [4] deals with Mycobacterium tuberculosis. In words: Antimycobacterial activity against Mycobacterium tuberculosis H37Rv ATCC 27294 assessed as inhibition of cell growth at 6.25 ug/mL after 7 days by MABA method. The note with it: H37Rv ATCC 27294, 168 h, read-out: GI. In kind it is functional.
The subject of data set [5] is Mycobacterium tuberculosis. Put plainly: Antimycobacterial activity against Mycobacterium tuberculosis H37Rv ATCC 27294 assessed as inhibition of cell growth at 3.125 ug/mL after 7 days by MABA method. The data set is classed as functional. The note with it: H37Rv ATCC 27294, 168 h, read-out: GI.

For orientation: MIC means the smallest concentration in the dilution series that meets the test's criterion for growth inhibition. A low value points to a more susceptible organism. In data set [1], `NNC(=O)c1ccncc1` [ISONIAZID] came in with a minimum inhibitory concentration (MIC) of 0.36 µg/mL (≈ 2.63 µM).
In general, IC50 refers to the concentration needed to halve the response being measured. For `O=S(=O)(c1ccc(OC(F)(F)F)cc1)N1CCN(c2noc3cc(Cl)ccc23)CC1`, the selectivity ratio in data set [2] amounted to 11. Further, the MIC in data set [1] came to 12.5 µg/mL (≈ 27.1 µM). Also, in data set [3], the inhibition at 72 h, 50 ug/mL was found to be 18.1%. The IC50 with RAW264.7 is 138 µg/mL (≈ 299 µM).
`Clc1cccc2onc(N3CCNCC3)c12` had an MIC in data set [1] of 25 µg/mL (≈ 105 µM).
`Cc1ccc(S(=O)(=O)N2CCN(c3noc4c(Cl)cccc34)CC2)cc1` had an MIC in data set [1] of more than 50 µg/mL.
Still for that read-out and setting: with `Cc1ccc(S(=O)(=O)N2CCN(c3noc4ccccc34)CC2)cc1` the figure was 50 µg/mL (≈ 140 µM); with `Clc1cccc2c(N3CCNCC3)noc12`, 25 µg/mL (≈ 105 µM).
Regarding `O=S(=O)(c1ccc(OC(F)(F)F)cc1)N1CCN(c2noc3cccc(Cl)c23)CC1`, the selectivity ratio in data set [2] is 4.74. The minimum inhibitory concentration (MIC) in data set [1] is 12.5 µg/mL (≈ 27.1 µM). Moreover, in data set [3], the inhibition at 72 h, 50 ug/mL came to 42.2%. Further, the IC50 in the data set on RAW264.7 was 59.3 µg/mL (≈ 128 µM).
As to `O=S(=O)(c1ccc(Br)cc1)N1CCN(c2noc3ccccc23)CC1`, it took 50 µg/mL (≈ 118 µM) to inhibit growth in data set [1] (MIC).
Still for that read-out and setting: with `O=S(=O)(c1ccccc1)N1CCN(c2noc3cccc(Cl)c23)CC1` the figure was 25 µg/mL (≈ 66.2 µM); with `O=S(=O)(c1ccc(Br)cc1)N1CCN(c2noc3cccc(Cl)c23)CC1`, 50 µg/mL (≈ 109 µM).
Same read-out and setting: with `O=S(=O)(c1ccccc1)N1CCN(c2noc3cc(Cl)ccc23)CC1` the figure was 25 µg/mL (≈ 66.2 µM); with `O=S(=O)(c1ccc(OC(F)(F)F)cc1)N1CCN(c2noc3c(Cl)cccc23)CC1`, more than 50 µg/mL.
Turning to `CS(=O)(=O)N1CCN(c2noc3ccccc23)CC1`, the selectivity ratio in data set [2] amounted to 7.03. Also, the minimum inhibitory concentration (MIC) in data set [1] turned out to be 12.5 µg/mL (≈ 44.4 µM). Moreover, the inhibition at 72 h, 50 ug/mL in data set [3] was found to be 28.4%. For the same compound, the IC50 with RAW264.7 was 88 µg/mL (≈ 313 µM).
Compound `O=[N+]([O-])c1ccc(S(=O)(=O)N2CCN(c3noc4cccc(Cl)c34)CC2)cc1` returned a minimum inhibitory concentration (MIC) in data set [1] of 50 µg/mL (≈ 118 µM).
In data set [1], `CS(=O)(=O)N1CCN(c2noc3cc(Cl)ccc23)CC1` had an MIC of more than 50 µg/mL.
Same read-out and setting: with `O=[N+]([O-])c1ccc(S(=O)(=O)N2CCN(c3noc4cc(Cl)ccc34)CC2)cc1` the figure was 25 µg/mL (≈ 59.1 µM); with `O=S(=O)(c1ccc(OC(F)(F)F)cc1)N1CCN(c2noc3ccccc23)CC1`, more than 50 µg/mL.
In the case of `Cc1ccc(S(=O)(=O)N2CCN(c3noc4cccc(Cl)c34)CC2)cc1`, the selectivity ratio in data set [2] amounted to 18.5. For the same compound, in data set [1], 6.25 µg/mL (≈ 15.9 µM) was the least that counted as inhibitory (MIC). The inhibition at 72 h, 50 ug/mL in data set [3] worked out at 21.6%. Also, the IC50 in the data set with RAW264.7 was 116 µg/mL (≈ 295 µM). Moreover, the inhibition of growth at 6.25 µg/mL in data set [4] was 99%.
Regarding `O=S(=O)(c1ccccc1)N1CCN(c2noc3c(Cl)cccc23)CC1`, in data set [1], it took 25 µg/mL (≈ 66.2 µM) to inhibit growth (MIC).
Still for that read-out and setting: with `O=[N+]([O-])c1ccc(S(=O)(=O)N2CCN(c3noc4c(Cl)cccc34)CC2)cc1` the figure was 50 µg/mL (≈ 118 µM); with `O=[N+]([O-])c1ccc(S(=O)(=O)N2CCN(c3noc4ccccc34)CC2)cc1`, more than 50 µg/mL.
Still for that read-out and setting: next, `O=S(=O)(c1ccc(Br)cc1)N1CCN(c2noc3c(Cl)cccc23)CC1`: 25 µg/mL (≈ 54.7 µM).
Regarding `Clc1ccc2c(N3CCNCC3)noc2c1`, the selectivity ratio in data set [2] is 8.29. This compound also gave an MIC in data set [1] of 12.5 µg/mL (≈ 52.6 µM). In addition, the inhibition at 72 h, 50 ug/mL in data set [3] was found to be 24.1%. Besides, the 50% inhibitory concentration (IC50) in the data set with RAW264.7 amounted to 104 µg/mL (≈ 436 µM).
For `c1ccc2c(N3CCNCC3)noc2c1`, in that order: 10.8, 6.25 µg/mL (≈ 30.8 µM), 36.8% and 67.9 µg/mL (≈ 334 µM).
Compound `CS(=O)(=O)N1CCN(c2noc3cccc(Cl)c23)CC1` came in with an MIC in data set [1] of more than 50 µg/mL.
`O=S(=O)(c1ccc(Br)cc1)N1CCN(c2noc3cc(Cl)ccc23)CC1` yielded an MIC in data set [1] of more than 50 µg/mL.
Take `O=S(=O)(c1ccccc1)N1CCN(c2noc3ccccc23)CC1`: the selectivity ratio in data set [2] worked out at 137. The compound further yielded an MIC in data set [1] of 3.12 µg/mL (≈ 9.09 µM). For the same compound, the inhibition at 72 h, 50 ug/mL in data set [3] was determined as 5.82%. The inhibition of growth at 3.125 µg/mL in data set [5] worked out at 99%. For the same compound, in the data set on RAW264.7, the IC50 is 430 µg/mL (≈ 1250 µM).
In data set [1], `CS(=O)(=O)N1CCN(c2noc3c(Cl)cccc23)CC1` yielded an MIC of 25 µg/mL (≈ 79.2 µM).
On the same count and under the same terms, with `Cc1ccc(S(=O)(=O)N2CCN(c3noc4cc(Cl)ccc34)CC2)cc1` the figure was more than 50 µg/mL; with `CO[C@H]1/C=C/O[C@@]2(C)Oc3c(C)c(O)c4c(O)c(c(/C=N/N5CCN(C)CC5)c(O)c4c3C2=O)NC(=O)/C(C)=C\C=C\[C@H](C)[C@H](O)[C@@H](C)[C@@H](O)[C@@H](C)[C@H](OC(C)=O)[C@@H]1C` [RIFAMPIN], 1 µg/mL (≈ 1.22 µM).
